Data on 12 compounds can be found in ChEMBL document CHEMBL4024803, “New Steroidal 4-Aminoquinolines Antagonize Botulinum Neurotoxin Serotype A in Mouse Embryonic Stem Cell Derived Motor Neurons in Postintoxication Model” (J Med Chem, 2018).

Data set [1] addresses Botulinum neurotoxin type A (Clostridium botulinum) (UniProt P0DPI0). Briefly: Inhibition of Clostridium botulinum BoNT/A light chain at 20 uM using P39 as substrate preincubated for 10 mins followed by substrate addition measured after 10 mins by HPLC method relative to control. Put shortly: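 Purified BoNT/A light chain (20 nM) with 0.2 mg/mL BSA in 50 mM HEPES pH 7.4, preincubated with compound for 10 min at room temperature. Cleavage fragments were separated by reversed-phase HPLC (214/280 nm). Percent inhibition was taken from fragment peak areas with vs without compound. Mean of three experiments.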

The target is the same in data set [2]. The data set is described as follows: Inhibition of Clostridium botulinum BoNT/A holotoxin-mediated SNAP-25 cleavage in mouse HBG3 cell-derived motor neurons assessed as full length of SNAP-25 at 10 uM preincubated for 30 mins followed by intoxication measured after 4 hrs by Western blot method relative to control. More on the design: scale not given: the % may be the effect or the level left.

The target is the same in data set [3]. Briefly: Inhibition of Clostridium botulinum BoNT/A holotoxin-mediated SNAP-25 cleavage in mouse HBG3 cell-derived motor neurons assessed as full length of SNAP-25 at 20 uM preincubated for 30 mins followed by intoxication measured after 4 hrs by Western blot method relative to control. The arrangement: scale not given: the % may be the effect or the level left.

Data set [4] shares this target. The data set is described as follows: (§1) Inhibition of Clostridium botulinum BoNT/A holotoxin-mediated SNAP-25 cleavage in mouse HBG3 cell-derived motor neurons preincubated for 30 mins followed by intoxication measured after 4 hrs by Western blot method. A general note: A western blot detects proteins with antibodies after separation by electrophoresis.
Data set [5] concerns the target T1, Botulinum neurotoxin type A (Clostridium botulinum, UniProt P0DPI0). The description is as §1.
Data set [6] can be described thus: Distribution co-efficient, log D of the compound at pH 10 by reversed-phase thin-layer chromatographic method. The data set is classed as physicochemical. Particulars: buffer. The essentials: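 Reversed-phase thin-layer chromatography at pH 10, mobile phase acetone/NH3/H2O (85/5/10).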
The target in data set [7] is Botulinum neurotoxin type A (Clostridium botulinum) (UniProt P0DPI0). Briefly: Inhibition of Clostridium botulinum BoNT/A holotoxin-mediated SNAP-25 cleavage in mouse HBG3 cell-derived motor neurons assessed as full length of SNAP-25 at 8 uM preincubated for 30 mins followed by intoxication measured after 4 hrs by Western blot method relative to control. The arrangement: scale not given: the % may be the effect or the level left.

Data set [8] has the same target. The data set is described as follows: Inhibition of Clostridium botulinum BoNT/A holotoxin-mediated SNAP-25 cleavage in mouse HBG3 cell-derived motor neurons assessed as full length of SNAP-25 at 16 uM preincubated for 30 mins followed by intoxication measured after 4 hrs by Western blot method relative to control. The arrangement: scale not given: the % may be the effect or the level left.

Data set [9] shares this target. The data set is described as follows: Inhibition of Clostridium botulinum BoNT/A holotoxin-mediated SNAP-25 cleavage in mouse HBG3 cell-derived motor neurons assessed as full length of SNAP-25 at 16 uM treated at 30 mins post intoxication by Western blot method relative to control. More on the design: scale not given: the % may be the effect or the level left.
Data set [10] shares this target. Briefly: Inhibition of Clostridium botulinum BoNT/A holotoxin-mediated SNAP-25 cleavage in mouse HBG3 cell-derived motor neurons assessed as full length of SNAP-25 at 64 uM treated at 30 mins post intoxication by Western blot method relative to control. The arrangement: scale not given: the % may be the effect or the level left.
Data set [11] is described as follows: Distribution co-efficient, log D of the compound at pH 1 by reversed-phase thin-layer chromatographic method. Format: physicochemical. Particulars: buffer. The essentials:
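Reversed-phase thin-layer chromatography at pH 1, mobile phase MeOH/HCl (70/30).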

The target of data set [12] is Botulinum neurotoxin type A (Clostridium botulinum) (UniProt P0DPI0). The data set is described as follows: (§2) Inhibition of Clostridium botulinum BoNT/A light chain using P39 as substrate preincubated for 10 mins followed by substrate addition measured after 10 mins by HPLC method.
Data set [13] deals with T1, Botulinum neurotoxin type A. The description is as §2.
Data set [14] addresses Botulinum neurotoxin type A (Clostridium botulinum) (UniProt P0DPI0). The data set is described as follows: Inhibition of Clostridium botulinum BoNT/A holotoxin-mediated SNAP-25 cleavage in mouse HBG3 cell-derived motor neurons assessed as full length of SNAP-25 at 20 uM treated at 30 mins post intoxication by Western blot method relative to control. The arrangement: scale not given: the % may be the effect or the level left.

Data set [15] shares this target. The data set is described as follows: Inhibition of Clostridium botulinum BoNT/A holotoxin-mediated SNAP-25 cleavage in mouse HBG3 cell-derived motor neurons assessed as full length of SNAP-25 at 20 uM treated at 60 mins post intoxication by Western blot method relative to control. More on the design: scale not given: the % may be the effect or the level left.
Data set [16] concerns Mus musculus. Briefly: Toxicity in mouse assessed as effect on survival at 160 mg/kg, po administered for 3 days measured after 30 days. The data set is classed as organism-based. Particulars: in vivo, 720 h. Put shortly:
(§3)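 Groups of five healthy mice were dosed per os for three consecutive days, suspended in 0.5% hydroxyethylcellulose–0.1% Tween 80. Behaviour and appearance were monitored twice daily for 30 days, with survival assessed at 30 days. Non-toxic was defined as all 5 surviving with normal appearance and behaviour.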

For data set [17], the system named is Mus musculus. Briefly: Toxicity in mouse assessed as effect on appearance at 160 mg/kg, po administered for 3 days measured 2 times a day for 30 days. The note with it: in vivo, 720 h. The data set is classed as organism-based. The essentials: as §3
Data set [18] has as its system Mus musculus. Briefly: Toxicity in mouse assessed as effect on behavior at 160 mg/kg, po administered for 3 days measured 2 times a day for 30 days. The note with it: in vivo, 720 h. The data set is classed as organism-based. The essentials:
as §3

For data set [19], the system named is Mus musculus. The data set is described as follows: In vivo inhibition of Clostridium botulinum BoNT/A in CD1 mouse assessed as mouse survival at 1 mg/kg, ip administered 3 hrs post intoxication measured over 24 hrs relative to control. Format: functional.

Usually inhibition stands for the change of the read-out against control, counted positive when it falls. As a reminder, the IC50 is the midpoint of a concentration-inhibition curve. In general, chromatographic logD refers to lipophilicity estimated from chromatographic retention.

Regarding `CC(CCCN(C)Cc1ccc(-c2csc3ccc(C#N)cc23)cc1)Nc1ccnc2ccccc12` (stereo not drawn), the results for the inhibition in [1] and in data set [4] were 27% and “Dose-dependent effect”, respectively. In addition, the Activity was determined as 59% in data set [2] and 64% in data set [3]. The same compound showed a half-maximal inhibitory concentration (IC50) in data set [5] of 10 to 20 µM. This compound also yielded a chromatographic logD in [6] of 3.42.

For `C[C@H](CCCNCCCCNc1ccnc2cc(Cl)ccc12)[C@H]1CC[C@H]2[C@@H]3[C@H](O)C[C@@H]4C[C@H](N)CC[C@]4(C)[C@H]3C[C@H](O)[C@]12C`, the inhibition in data set [1] is 48%; in data set [4], “Dose-dependent effect”. In addition, the Activity was 46% in [2]; 58% in data set [7]; 58% in data set [8]; 49% in [9]; 69% in data set [10]. In addition, the IC50 in data set [5] lay in the range of 8 to 16 µM. The chromatographic logD in data set [11] was 2.97.

For the compound `CC(=O)O[C@H]1C[C@H]2[C@@H]([C@H](OC(C)=O)C[C@@H]3C[C@H](NCCCCCCNc4ccnc5cc(Cl)ccc45)CC[C@@]32C)[C@@H]2CC[C@H]([C@H](C)CCCNCCCCCCNc3ccnc4cc(Cl)ccc34)[C@@]12C`, the figures for the inhibition in data set [1], in [12] and in [4] were 90%, “Dose-dependent effect” and “Dose-dependent effect”, respectively. In [13], the concentration for half-maximal inhibition (IC50) stood at 12.4 µM. Further, the Activity in [2] turned out to be 70%; in data set [3], 84%; in data set [14], 36%; in data set [15] it was 20%.

Take `CC(CCN(C)CC12CC3CC(CC(C3)C1)C2)Nc1ccnc2cc(Cl)ccc12` (stereo not drawn): the inhibition in [1] is 67%; in data set [12] it was “Dose-dependent effect”; in data set [4], “Dose-dependent effect”. The IC50 in data set [13] was 11.7 µM; in data set [5], under 10 µM. Also, the Activity in [2] was 63%; in [3], 72%; in data set [14], 15%; in data set [15] it was 16%. In data set [6], this compound yielded a chromatographic logD of 3.47.

In the case of `N#Cc1ccc(-c2ccc(-c3ccc(CNCCCCCCCCNc4ccnc5ccccc45)cc3)s2)cc1`, the Activity entry is “Non-Toxic” in data set [16]; 31% in data set [2]; 70% in [3]; 20% in data set [14]; 19% in [15]; “Non-Toxic” in [17]. Further, the Activity entry in data set [18] is “Non-Toxic”. Besides, the values for the inhibition in data set [1], in [12] and in [4] were 77%, “Dose-dependent effect” and “Dose-dependent effect”, respectively. Besides, the results for the 50% inhibitory concentration (IC50) in data set [13] and in [5] were 6.8 µM and 10 to 20 µM, respectively. Besides, the chromatographic logD in data set [11] was found to be 3.42.

Turning to `CC(=O)O[C@H]1C[C@H]2[C@@H]([C@H](OC(C)=O)C[C@@H]3C[C@H](N)CC[C@@]32C)[C@@H]2CC[C@H]([C@H](C)CCCNCCCC(C)Nc3ccnc4ccccc34)[C@@]12C` (mixture of isomers), the inhibition in data set [1] was 71%; in data set [12] it was “Dose-dependent effect”; in data set [4], “Dose-dependent effect”. Also, it took 2.7 µM to reach half-maximal inhibition in [13] (IC50). Also, the Activity in data set [2] was determined as 67%; in data set [3], 69%; in [14], 38%; in data set [15], 22%. In [11], this compound displayed a chromatographic logD of 2.28.

As for `CN(CCCCCCCCNc1ccnc2ccccc12)Cc1ccc(-c2ccc(-c3ccc(C#N)cc3)s2)cc1`, the Activity entry is “Non-Toxic” in data set [16]; 54% in data set [2]; 60% in data set [3]; 34% in data set [14]; 22% in data set [15]; “Non-Toxic” in data set [17]. In addition, the Activity entry in data set [18] was “Non-Toxic”. The inhibition in data set [1] was 35%; in data set [4], “Dose-dependent effect”. Besides, the half-maximal inhibitory concentration (IC50) in data set [5] fell in the range of 5 to 10 µM. The compound further came in with a chromatographic logD in [11] of 3.33.

Consider `O=C(N/N=C/c1cc(O)c(O)cc1O)c1cc2ccccc2cc1O`, for which the survival at 1 mg/kg in data set [19] is 30%.

In the case of `CC(=O)O[C@H]1C[C@H]2[C@@H]([C@H](OC(C)=O)C[C@@H]3C[C@H](N)CC[C@@]32C)[C@@H]2CC[C@H]([C@H](C)CCCNCCCCNc3ccnc4ccccc34)[C@@]12C`, the results for the inhibition in data set [1], in data set [12] and in data set [4] were 80%, “Dose-dependent effect” and “Dose-dependent effect”, respectively. Besides, the IC50 in [13] is 5.7 µM; in [5] it was 10 to 20 µM. The Activity in data set [2] is 28%; in data set [3] it was 67%; in data set [14], 48%; in [15], 49%. In data set [11], this compound yielded a chromatographic logD of 2.14.

In the case of `CC(=O)O[C@H]1C[C@H]2[C@@H]([C@H](OC(C)=O)C[C@@H]3C[C@H](N)CC[C@@]32C)[C@@H]2CC[C@H]([C@H](C)CCCNC(C)CCCNc3ccnc4ccccc34)[C@@]12C` (mixture of isomers), the inhibition in data set [1] is 75%; in [12], “Dose-dependent effect”; in [4], “Dose-dependent effect”. This compound returned an IC50 in [13] of 3 µM. Also, the Activity was 86% in data set [2], 87% in [3], 50% in data set [14] and 22% in [15]. The compound also registered a chromatographic logD in data set [11] of 2.21.

Regarding `CN(CCCNc1ccnc2cc(Cl)ccc12)CC12CC3CC(CC(C3)C1)C2`, the inhibition in data set [1] is 71%; in [12] it was “Dose-dependent effect”; in data set [4], “Dose-dependent effect”. In data set [13], this compound returned an IC50 of 8.8 µM. The Activity came out at 51% in data set [2], 56% in data set [3], 46% in data set [14] and 39% in [15]. The chromatographic logD in data set [6] turned out to be 3.24.

With `CC(CCCNc1ccnc2ccccc12)NCc1ccc(-c2csc3ccc(F)cc23)cc1` (stereo not drawn), the Activity result is “Non-Toxic” in data set [16]; 58% in [2]; 68% in [3]; 16% in [14]; 17% in data set [15]; “Non-Toxic” in data set [17]. Further, the Activity entry in [18] was “Non-Toxic”. For the same compound, the inhibition was 75% in data set [1], “Dose-dependent effect” in [12] and “Dose-dependent effect” in [4]. The values for the IC50 in data set [13] and in [5] were 7.4 µM and 10 to 20 µM, respectively. In addition, the chromatographic logD in [6] worked out at 3.85.
